Activity calls are given as the source filed them. No cut-off for these calls is given here.

The test system of test [1] is Mus musculus. Put plainly: Immunomodulatory activity in C57BL/6 mouse assessed as serum IFNgamma/IL-4 maximum productivity ratio at 100 ug/kg, ip by ELISA. Format: functional. The essentials: (§1)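 Glycolipid given once i.p. to B6 mice at 100 μg/kg in 0.1 mL vehicle. Serum IL-4 and IFN-γ followed over time after injection, three mice per group, each serum sampled individually. IFN-γ/IL-4 selectivity expressed two ways: ratio of areas under the time–concentration curves, and ratio of peak (maximum) production.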

Test [2] has as its system Mus musculus. The test is described as follows: Immunomodulatory activity in C57BL/6 mouse assessed as serum IFNgamma/IL-4 AUC ratio at 100 ug/kg, ip by ELISA. The class given is functional. Put shortly:
as §1

The subject of test [3] is Mus musculus. The test is described as follows: Immunomodulatory activity in C57BL/6 mouse assessed as increase in IFN-gamma secretion in serum at 100 ug/kg, ip by ELISA. Format: functional, organism-based. Put shortly:
as §1

In test [4] the test system is Mus musculus. The test is described as follows: Immunomodulatory activity in C57BL/6 mouse assessed as increase in IL-4 secretion in serum at 100 ug/kg, ip by ELISA. Format: functional, organism-based. Put shortly:
as §1

The subject of test [5] is Mus musculus. Put plainly: Immunomodulatory activity in C57BL/6 mouse assessed as increase in IL-4 secretion in serum at 100 ug/kg, ip after 3 hrs by ELISA. Format: functional, organism-based. Put shortly: as §1

Take `CCCCCCCCCCCCCC[C@@H](O)[C@@H](O)[C@H](CO[C@H]1S[C@H](CO)[C@H](O)[C@H](O)[C@H]1O)NC(=O)C(F)(F)C(F)(F)C(F)(F)C(F)(F)C(F)(F)C(F)(F)C(F)(F)C(F)(F)C(F)(F)C(F)(F)C(F)(F)C(F)(F)C(F)(F)F`: the Ratio is 0.59 in test [1] and 0.58 in test [2].

In the case of `CCCCCCCCCCCCCC[C@@H](O)[C@@H](O)[C@H](CO[C@H]1S[C@H](CO)[C@H](O)[C@H](O)[C@H]1O)NC(=O)C(F)(F)C(F)(F)C(F)(F)C(F)(F)C(F)(F)C(F)(F)C(F)(F)F`, the Ratio stood at 9 in test [1] and 26.7 in test [2].

Take `CCCCCCCCCCCCCC[C@@H](O)[C@@H](O)[C@H](CO[C@H]1O[C@H](CO)[C@H](O)[C@H](O)[C@H]1O)NC(=O)C(F)(F)C(F)(F)C(F)(F)C(F)(F)C(F)(F)C(F)(F)C(F)(F)F`: the Ratio was 3.4 in test [1] and 5.8 in test [2].

For `CCCCCCCCCCCCCC[C@@H](O)[C@@H](O)[C@H](CO[C@H]1S[C@H](CO)[C@H](O)[C@H](O)[C@H]1O)NC(=O)CCCCCCC(F)(F)F`, the result in test [3] and in test [4] was inactive.

With `CCCCCCCCCCCCCC[C@@H](O)[C@@H](O)[C@H](CO[C@H]1O[C@H](CO)[C@H](O)[C@H](O)[C@H]1O)NC(=O)CCCCCCC(F)(F)F`, the result in test [3] and in test [4] was inactive.

For the molecule `CCCCCCCCCCCCCC[C@@H](O)[C@@H](O)[C@H](CO[C@H]1O[C@H](CO)[C@H](O)[C@H](O)[C@H]1O)NC(=O)C(F)(F)C(F)(F)C(F)(F)C(F)(F)C(F)(F)C(F)(F)C(F)(F)C(F)(F)C(F)(F)C(F)(F)C(F)(F)C(F)(F)C(F)(F)F`, the result in test [3] and in test [4] was inactive.

On to `CCCCCCCCCCCCCCCCCCCCCCCCCC(=O)N[C@@H](CO[C@H]1O[C@H](CO)[C@H](O)[C@H](O)[C@H]1O)[C@H](O)[C@H](O)CCCCCCCCCCCCCC` [RGI-7000], for which the outcome in test [5] and in test [3] was Active. The Ratio worked out at 2.8 in test [1] and 12.1 in test [2].

These data come from ChEMBL document CHEMBL4330187, “Synthesis of 5-Thio-α-GalCer Analogues with Fluorinated Acyl Chain on Lipid Residue and Their Biological Evaluation” (2019).
